# Measurements taken from PubChem BioAssay.
# Calls of active or inactive are those of the source.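 Rule for the calls, unless noted: active = inhibition at or above 50% at 10 µM; inactive = inhibition below 50%.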
# Tests used:
# [1] = inhibitors of TNFa-induced NFkB p65 translocation, primary screen, imaging, HUVEC, MLSMR starter and 10KST1 sets (AID 438;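 active = inhibition above 20% together with a positive visual image hit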;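 note: compound added about 3h40 before a 20 min TNFalpha stimulation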;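 for inhibition: signal is the nuclear over cytoplasmic p65 intensity ratio per well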); conditions: HUVEC TNFa-induced p65 nuclear translocation; cell count: measured here: nuclei count (cytotoxicity indicator), at 2.08 µM; inhibition: at 2 µM, stronger effect = higher value, 0% TNFa-plus-vehicle, 100% no-TNFa wells
# [2] = inhibitors of mutant huntingtin aggregation, primary screen, imaging, exon1htt(103Q)mCFP cells, high-content imaging (AID 483;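 active = visual image review flags a hit and inhibition of aggregation exceeds 20%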;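 note: compound exposure lasted 3 days before fixation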;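 for nuclei count: percent of the per-plate median nuclei count of sample wells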); conditions: exon1htt(103Q)mCFP cell line, aggregate imaging, at 2 µM; inhibition of aggregation: stronger effect = higher value; nuclei count: measured here: cell count, toxicity
# [3] = inhibitors of E-selectin induction by TNFa, primary screen, imaging, HUVEC, immunofluorescence, MLSMR starter and 10KST1 sets (AID 487;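 active = visually confirmed hit in the image check and inhibition above 20%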;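 for inhibition: signal is fraction of cell area covered by stained E-selectin grains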;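 for nuclei count: 100% = median nuclei count of all wells on the same plate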); conditions: HUVEC TNFalpha-induced E-selectin immunofluorescence imaging, at 2 µM; inhibition: stronger effect = higher value; nuclei count: measured here: cell number, toxicity
# [4] = molecular target: Voltage-gated potassium channel subunit beta-2 (Rattus norvegicus) (UniProt P62483); experiment: KvBeta enzyme negative modulators, primary screen, biochemical, NADPH fluorescence (AID 622;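 active = fluorescence slope higher than the sample average by over 3 SD, cut at about -0.22 in these data, passing the limit was not always enough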;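 note: slope of raw intensity against log time taken from 70 to 1610 s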); conditions: recombinant KvBeta, 4-cyanobenzaldehyde reduction, at 10 µM, stronger effect = higher value
# [5] = molecular target: Voltage-gated potassium channel subunit beta-2 (Rattus norvegicus) (UniProt P62483); experiment: KvBeta positive modulators, primary screen, biochemical, NADPH fluorescence (AID 623;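 active = NADPH fluorescence slope more negative than the mean of all samples by about 3 SD, 99.7% confidence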;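 note: fluorescence intensity change per second fitted from 20 to 320 s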); conditions: Recombinant KvBeta, NADPH fluorescence decrease slope, 10 min; at 10 µM; stronger effect = lower value
# [6] = molecular target: Muscarinic acetylcholine receptor M4 (Homo sapiens) (UniProt P08173); experiment: compounds altering M4/GIRK thallium flux, either direction, primary screen, M4 allosteric agonist project, cell-based, HEK293 M4/GIRK, BTC-AM (AID 625;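 active = fluorescence slope after compound addition differing from the mean of all tested samples at 99.7% confidence, mostly higher but some lower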;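 note: thallium influx through GIRK channels coupled to M4 in HEK293 cells with BTC-AM dye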); conditions: at 10 µM, actives lie on both sides
# Procedure, shortened: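 Assay system: HEK293 cells with M4 receptor and GIRK channels / Controls: carbachol and DMSO controls / Schedule: 1 h dye loading, 2 min kinetic read / Technique: kinetic fluorescence with BTC-AM dye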
# [7] = inhibitors of Sendai virus-induced IRF3 signaling, primary screen, TLR/RLR signaling modifier project, cell-based, Sendai virus stimulus, luciferase, 10K MLSCN set (AID 602276); conditions: HEK293 RL24 IRF3 luciferase reporter, at 10 µM, stronger effect = higher value;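 note: firefly luciferase from ISG56 promoter only with Renilla not read in this screen; 0% = Sendai virus plus DMSO and 100% = medium plus DMSO without virus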
# [8] = inhibitors of poly I:C-induced TLR3 signaling, primary screen, cell-based, poly I:C stimulus, luciferase, 10K MLSCN set (AID 602277;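 active = inhibition of the reporter signal at or above 50%; inactive = inhibition below 50%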); conditions: HEK293-TLR3 RL24 IRF3 luciferase reporter, at 10 µM, stronger effect = higher value
# Sequence of Muscarinic acetylcholine receptor M4 (Homo sapiens) (P08173 whole entry, looked up): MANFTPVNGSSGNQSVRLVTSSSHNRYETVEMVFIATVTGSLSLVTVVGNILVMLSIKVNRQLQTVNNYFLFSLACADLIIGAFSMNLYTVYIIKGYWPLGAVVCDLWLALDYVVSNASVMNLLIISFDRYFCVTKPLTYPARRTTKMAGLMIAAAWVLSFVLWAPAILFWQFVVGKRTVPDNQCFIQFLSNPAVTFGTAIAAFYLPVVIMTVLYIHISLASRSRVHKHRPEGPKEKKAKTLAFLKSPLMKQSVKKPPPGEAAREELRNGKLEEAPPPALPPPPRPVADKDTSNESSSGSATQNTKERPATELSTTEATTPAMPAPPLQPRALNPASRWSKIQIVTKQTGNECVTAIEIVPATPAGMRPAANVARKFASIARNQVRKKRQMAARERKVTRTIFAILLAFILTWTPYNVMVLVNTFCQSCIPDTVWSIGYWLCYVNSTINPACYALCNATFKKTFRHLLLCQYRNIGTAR
# Sequence of Voltage-gated potassium channel subunit beta-2 (Rattus norvegicus) (P62483 whole entry, looked up): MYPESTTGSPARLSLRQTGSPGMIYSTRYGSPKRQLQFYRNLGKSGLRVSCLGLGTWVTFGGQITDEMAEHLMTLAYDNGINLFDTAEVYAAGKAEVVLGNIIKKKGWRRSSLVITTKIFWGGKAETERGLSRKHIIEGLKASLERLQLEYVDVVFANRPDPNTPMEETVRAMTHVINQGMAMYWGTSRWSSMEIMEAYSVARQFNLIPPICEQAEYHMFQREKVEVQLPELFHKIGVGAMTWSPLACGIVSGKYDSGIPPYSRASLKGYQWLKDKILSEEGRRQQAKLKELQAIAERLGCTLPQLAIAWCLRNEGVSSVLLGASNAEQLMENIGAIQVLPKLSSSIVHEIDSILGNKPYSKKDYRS
Structure (SMILES),cell count [1],inhibition [1],inhibition of aggregation [2],nuclei count [2],inhibition [3],nuclei count [3],fluorescence slope [4],NADPH fluorescence slope [5],fluorescence slope [6],inhibition [7],inhibition [8]
CCC1C(=O)n2nc(-c3ccccc3)cc2N=C1C (centres undefined),330,0% (inactive),-7.3% (inactive),102%,-4.1% (inactive),114%,-0.506 (inactive),-4.6e-05 (inactive),0.006 (inactive),-22% (inactive),-37% (inactive)
CN(C)/C=C(\C#N)c1nc2ccccc2[nH]1,468,11.9% (inactive),-17.2% (inactive),67.1%,-7.3% (inactive),112%,-0.532 (inactive),-3.9e-05 (inactive),0.00457 (inactive),-21.4% (inactive),-44.6% (inactive)
CCCCCOC(=O)CSc1nnc(-c2cc(OC)c(OC)c(OC)c2)o1,747,-21.6% (inactive),16.3% (inactive),116%,-73.6% (inactive),119%,-0.363 (inactive),-3.4e-05 (inactive),0.00542 (inactive),3.74% (inactive),10.4% (inactive)
CCOc1ccccc1C(=O)NCCC(=O)O,326,-5.1% (inactive),-42.8% (inactive),91.6%,16% (inactive),118%,-0.505 (inactive),-0.00026 (inactive),0.00473 (inactive),-1.19% (inactive),-5.47% (inactive)
COc1ccccc1C(=O)N1CCNC(=O)C1CC(=O)Nc1ccc(Cl)cc1 (centres undefined),469,1.3% (inactive),9.7% (inactive),105%,-302% (inactive),123%,-0.565 (inactive),-2.7e-05 (inactive),0.00504 (inactive),18.2% (inactive),28.3% (inactive)
Cc1nc2cc(CO)ccc2n1C,425,4.7% (inactive),1% (inactive),92.7%,-12.6% (inactive),108%,-0.589 (inactive),-3.5e-05 (inactive),0.00622 (inactive),2.69% (inactive),14.4% (inactive)
CC(=O)c1cc2c(=O)c3cc(C)ccc3oc2nc1C,410,5.3% (inactive),7.1% (inactive),93.5%,-96.2% (inactive),187%,-0.346 (inactive),5.2e-06 (inactive),0.00597 (inactive),-28.2% (inactive),-91.3% (inactive)
COc1ccc(C2CC(=O)c3c(C)nc(N4CCN(c5ccccc5)CC4)nc3C2)cc1 (centres undefined),598,5.6% (inactive),-5.3% (inactive),109%,29.4% (inactive),108%,-0.574 (inactive),-4.7e-05 (inactive),0.00457 (inactive),8.81% (inactive),-8.5% (inactive)
Cc1ccc(-n2nnnc2SCC(=O)N2CCN(C(=O)c3ccco3)CC2)c(C)c1,731,-4.4% (inactive),27.6% (inactive),91%,-5.5% (inactive),109%,-0.568 (inactive),-5.4e-05 (inactive),0.00555 (inactive),1.61% (inactive),10.6% (inactive)
COCC(=O)N(Cc1ccc(OC)cc1)Cc1nc2ccccc2c(=O)[nH]1,351,6.5% (inactive),-0.1% (inactive),91.9%,-57.4% (inactive),117%,-0.572 (inactive),-4.4e-05 (inactive),0.00687 (inactive),17.3% (inactive),26.3% (inactive)
O=C(Nc1ccccc1)c1cccnc1N1CCOCC1,590,-11.1% (inactive),-5.4% (inactive),110%,-36.4% (inactive),84.1%,-0.449 (inactive),-0.000339 (inactive),0.00425 (inactive),4.9% (inactive),19.1% (inactive)
CCCN(CCO)Cc1cccc(Br)c1,492,-1.1% (inactive),7.9% (inactive),93.6%,-109% (inactive),109%,-0.437 (inactive),2.5e-05 (inactive),0.00547 (inactive),14.5% (inactive),19.3% (inactive)
CC1(C)CC(=O)C2=C(C1)Nc1nc(SCCN3CCOCC3)[nH]c(=O)c1C2c1cccs1 (centres undefined),549,-8.4% (inactive),-11.8% (inactive),50.7%,-42.7% (inactive),104%,-0.57 (inactive),-3e-05 (inactive),0.00647 (inactive),-3.95% (inactive),-12.2% (inactive)
Cc1ccccc1-c1nc(CN2CCC(C(=O)NCCCN3CCCC3)CC2)c(C)o1,223,0% (inactive),-91.5% (inactive),101%,25.4% (inactive),94.2%,-0.553 (inactive),7.2e-05 (inactive),0.00435 (inactive),-136% (inactive),56.5% (active)
Nc1ccc(Sc2nnnn2-c2ccccc2)c(Cl)c1,312,-5.1% (inactive),8% (inactive),108%,-4% (inactive),78.5%,-0.468 (inactive),-3.4e-05 (inactive),0.00613 (inactive),8.66% (inactive),13% (inactive)
CS(=O)(=O)Nc1ccc(C(=O)NCCc2ccccc2)cc1,342,-2% (inactive),-9.2% (inactive),108%,-69% (inactive),125%,-0.535 (inactive),-1.7e-06 (inactive),0.00454 (inactive),-13.2% (inactive),-40.3% (inactive)
c1ccc(CCc2nn3c(Cn4cnc5ccccc54)nnc3s2)cc1,598,-3.3% (inactive),-18% (inactive),100%,-29.5% (inactive),97.5%,-0.53 (inactive),2.5e-05 (inactive),0.00554 (inactive),14.9% (inactive),-3.65% (inactive)
Cc1cc(NCCN(C)C)n2nc(-c3cccs3)cc2n1,597,7.8% (inactive),6.4% (inactive),102%,-69% (inactive),114%,-0.335 (inactive),-6.9e-05 (inactive),0.00655 (inactive),-3.67% (inactive),1.86% (inactive)
Clc1ccc(Cl)c(-c2nn3c(COc4ccccc4)nnc3s2)c1,678,-5% (inactive),-9.4% (inactive),104%,-81.1% (inactive),139%,-0.546 (inactive),-2.8e-05 (inactive),0.00451 (inactive),23.3% (inactive),23.2% (inactive)
Cc1ccc(NC(=O)CC2Nc3ccccc3NC2=O)cc1Cl (centres undefined),357,1.4% (inactive),14.7% (inactive),84.3%,-45.4% (inactive),99.7%,-0.545 (inactive),-1.9e-05 (inactive),0.00597 (inactive),-4.9% (inactive),-16.9% (inactive)
COc1ccc(OCCCC(=O)Nc2ccc3c(c2)OCCO3)cc1,467,10.1% (inactive),-6.5% (inactive),104%,-237% (inactive),140%,-0.299 (inactive),-2.2e-05 (inactive),0.00647 (inactive),-5.01% (inactive),-17.3% (inactive)
O=C(OCC#CCSc1nc2ccccc2o1)c1ccco1,541,6.7% (inactive),-4.7% (inactive),111%,-7.3% (inactive),116%,-0.405 (inactive),1.4e-05 (inactive),0.00568 (inactive),-2.28% (inactive),-8.72% (inactive)
CC(c1ccco1)N(C(=O)COc1ccc(Cl)cc1Cl)c1ccccn1 (centres undefined),720,2.4% (inactive),-4.8% (inactive),96%,-108% (inactive),119%,-0.466 (inactive),-6.4e-05 (inactive),0.00469 (inactive),2.26% (inactive),-73.7% (inactive)
CCCn1c2c(c(O)c(C(=O)NC)c1=O)CCCC2,323,3.4% (inactive),-3.3% (inactive),101%,-40.9% (inactive),112%,-0.566 (inactive),-6.4e-05 (inactive),0.00821 (inactive),26.6% (inactive),25.6% (inactive)
CC(C)=CC(=O)OCC(=O)NC(=O)NC(C)(C)C,220,13.1% (inactive),14.1% (inactive),97.7%,3.9% (inactive),98.5%,-0.591 (inactive),-1.3e-05 (inactive),0.00792 (inactive),-2.29% (inactive),9.61% (inactive)
CCn1nccc1C(=O)Nc1nccs1,392,-0.5% (inactive),-32.5% (inactive),108%,-45.2% (inactive),103%,-0.456 (inactive),-4.4e-05 (inactive),0.00538 (inactive),16.4% (inactive),9.69% (inactive)
COc1cc(=O)[nH]c(SCc2c(F)c(F)c(F)c(F)c2F)n1,546,2.2% (inactive),6.7% (inactive),87.6%,-11.4% (inactive),104%,-0.436 (inactive),-4e-05 (inactive),0.00944 (inactive),-4.06% (inactive),22.3% (inactive)
CCOC(=O)CSc1nnc(-c2cccnc2)n1Cc1ccccc1,568,16.6% (inactive),10.1% (inactive),97.1%,-105% (inactive),158%,-0.576 (inactive),1.1e-05 (inactive),0.00573 (inactive),-4.13% (inactive),1.14% (inactive)
Cc1cccc(-n2c(Cc3cc(=O)[nH]c(=O)[nH]3)nnc2SCC(=O)NCc2ccco2)c1,400,-4% (inactive),-21.7% (inactive),90%,-15.1% (inactive),101%,-0.529 (inactive),-4.9e-05 (inactive),0.00455 (inactive),12.7% (inactive),7.93% (inactive)
